High-throughput results: PubChem, Broad Institute
Shown are actives, neighbours in structure and some others; about 2.2% of the full set was active somewhere.
E-sel inducer = induces E-selectin expression in human endothelial cells | activation, % at 7.58 µM | P16581 | HUVEC E-selectin immunofluorescence imaging; normalized: neutral wells 0, TNF-alpha wells 100 | 260,000 compounds, 0.37% hits;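 active = mean E-selectin-positive cell signal at least 10% of the positive control, reached in at least 60% of replicates, without over 20% cell loss; inconclusive = no rule given, readout overlaps actives, possibly toxicity-flagged; inactive = the rest, including those meeting only one limit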
Target sequence (P16581 whole entry, looked up): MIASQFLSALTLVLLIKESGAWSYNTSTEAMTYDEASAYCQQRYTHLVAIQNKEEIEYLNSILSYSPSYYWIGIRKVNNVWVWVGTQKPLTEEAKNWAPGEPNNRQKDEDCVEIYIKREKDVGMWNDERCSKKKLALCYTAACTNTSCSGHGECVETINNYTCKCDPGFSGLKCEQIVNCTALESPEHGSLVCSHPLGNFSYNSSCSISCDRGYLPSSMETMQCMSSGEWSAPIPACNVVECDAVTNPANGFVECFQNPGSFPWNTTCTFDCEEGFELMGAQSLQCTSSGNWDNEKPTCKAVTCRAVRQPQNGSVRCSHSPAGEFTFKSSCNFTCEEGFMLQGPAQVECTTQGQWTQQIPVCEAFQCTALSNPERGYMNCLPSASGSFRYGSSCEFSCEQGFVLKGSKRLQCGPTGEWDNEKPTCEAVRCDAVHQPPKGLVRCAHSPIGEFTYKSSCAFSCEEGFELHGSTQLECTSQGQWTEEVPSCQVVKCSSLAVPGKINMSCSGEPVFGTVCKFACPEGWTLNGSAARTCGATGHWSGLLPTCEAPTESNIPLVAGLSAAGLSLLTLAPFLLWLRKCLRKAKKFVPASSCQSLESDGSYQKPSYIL
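Test system: HUVEC; input: 3,000 HUVEC/well; measured by: immunofluorescence imaging; read-out: % PE-positive cells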
DENV2 CPE rescue = inhibitors of DENV2 cytopathic effect. DENV2-infected cells, cytopathic effect rescue, plate reader. 350,000 compounds, 1.7% hits. CPE inhibition, % at 9.99 µM. AID 651640; in the data active = CPE inhibition above about 20%, passing the limit was not always enough; inconclusive = no clear call, values can overlap the other calls; tested in BHK-21 cells;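 note: 0% = median of neutral control wells and 100% = median of positive control wells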
Statin myotox sup = suppression of simvastatin myotoxicity; 330,000 compounds, 0.78% hits; rescue of ATP level, % at 7.49 µM; C2C12 myotubes + simvastatin, ATP luminescence, 48 h; scaled: DMSO 0, geranylgeraniol control 100;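 active = mean ATP rescue above about 67%, or every replicate alone reaching that limit, limit read from the data, passing the limit was not always enough; inconclusive = no clear call, values can overlap the other calls; inactive = mean under the limit and some replicate under it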;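 note: myotubes were challenged with 10 µM simvastatin during compound exposure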
The depositor's hits bear a star; ? = inconclusive; / = not tested or not shown; ! = a repeat was not active.

SMILES | E-sel inducer | DENV2 CPE rescue | Statin myotox sup
C[C@@H]1CCCCO[C@@H](CN(C)Cc2ccncc2)[C@@H](C)CN([C@@H](C)CO)C(=O)c2cc(NC(=O)Nc3ccccc3)ccc2O1 | 0 | 13 | /
Cc1ccc(S(=O)(=O)Nc2ccc3c(c2)CC(=O)N([C@@H](C)CO)C[C@@H](C)[C@@H](CN(C)C(=O)Nc2cccc4ccccc24)O3)cc1 | 0 | 9 | 32
CCCN1C[C@@H](C)[C@H](OC)CN(C)C(=O)c2cc(NC(=O)C3CCC3)ccc2OC[C@@H]1C | 0 | / | 1
C/C=C(\C)C(=O)N1CC2(CC(c3cccc(NC(=O)COc4ccc(Cl)cc4)c3)=NO2)C[C@@H]1C(N)=O (some centres not stated) | 0 | -5 | 2
COC(=O)[C@@]12CCCCN1[C@H](c1ccc(-c3ccc(F)cc3)cc1)[C@H]1C(=O)N(C)C(=O)[C@H]12 | / | 39* | 1
CC(=O)N(C)C[C@H]1Oc2ncc(C#C[C@H](C)O)cc2C(=O)N([C@@H](C)CO)C[C@@H]1C | 0 | 3 | 3
Cc1cc(C(=O)CN2C(=O)C(=O)N(Cc3ccco3)C2=O)c(C)n1CCc1ccccc1 | / | 4 | -20
CC(=O)C[C@@H](O)CC(=O)[C@H]1OC(=O)CCCCCc2ccccc21 | 0 | -3 | 8
N#Cc1c(/N=C/c2cc(Br)cs2)sc2c1CCC2 | / | / | 68*
CCCNC(=O)N[C@H]1CC[C@H](CCn2cc(C3CCCC3)nn2)O[C@H]1CO | 0 | 6 | 4
Cc1ccc2nc(SCC(=O)N(CC(C)C)c3c(N)n(CC(C)C)c(=O)[nH]c3=O)[nH]c2c1 | / | / | 101*
CO[C@H]1CN(C)C(=O)c2cc(NS(C)(=O)=O)ccc2OC[C@@H](C)N(CC2CC2)C[C@H]1C | 2 | -3 | 0
Cc1noc(C)c1NC(=O)N(C)C[C@H]1Oc2ccc(NC(=O)Nc3ccc(C(F)(F)F)cc3)cc2C(=O)N([C@H](C)CO)C[C@H]1C | 0 | -1 | -6
CNC[C@H]1Oc2c(NC(=O)c3ccncc3)cccc2C(=O)N([C@@H](C)CO)C[C@H]1C | 0 | 38* | -30
COc1ccc(SC[C@H](C)CN2CC[C@H](NC(=O)OCc3ccccc3)CCC2=O)cc1 | 0 | -1 | 14
O=C(O)C1=NN(c2ccccc2)C(=O)CC1 | / | ? | 7
CO[C@@H]1CC[C@@H]2CCN(C)C(=O)C[C@@H](c3ccccc3)CN(C)C(=O)c3cc(C#N)ccc3OC[C@H]1O2 | 0 | 0 | 0
O=C(C1=C[C@@H](C2CC2)C[C@@H](OCCCCO)O1)N1CCCCCCC1 | / | -4 | /
COc1ccc(-c2ccc3c(c2)[C@H]2[C@H](CCN2C(=O)c2cccc(F)c2)[C@H](CO)N3)cc1 | 0 | -17 | -14
CN1[C@H](CO)[C@@H]2c3ccccc3N(C(=O)c3ccc(F)cc3)C[C@@H]21 | 0 | -10 | 12
O=C1O[C@@H](c2ccccc2)[C@@H](c2ccccc2)N2[C@@H](c3ccc(O)cc3)[C@]3(C(=O)Nc4ccc(C#CC5(O)CCCCCC5)cc43)[C@@H](C(=O)N3CCCCCCC3)[C@H]12 | / | -11 | /
CCNC(=O)Nc1ccc2c(c1)C(=O)N(C)[C@@H]1CC[C@H](CC(=O)NCc3ccccc3F)O[C@@H]1CO2 | 0 | ? | -61
Cc1noc(C)c1NC(=O)Nc1ccc2c(c1)C(=O)N([C@@H](C)CO)C[C@@H](C)[C@H](CN(C)S(=O)(=O)c1cccs1)O2 | 11 | 4 | -4
CC(C)CC#Cc1cnc2c(c1)C(=O)N([C@@H](C)CO)C[C@H](C)[C@H](CN(C)C(=O)Cc1ccncc1)O2 | 0 | 2 | -8
COCCNC(=O)c1ccc(CS(=O)(=O)c2cccc(C(F)(F)F)c2)o1 | 0 | 8 | -2
SMILES | E-sel inducer | DENV2 CPE rescue | Statin myotox sup
O=C(Nc1ccc(F)cc1)C(c1cccc(F)c1)N1CCN(C(=O)c2ccco2)CC1 (configuration not stated) | 0 | 47* | /
Cn1cnnc1SCC(=O)Nc1ccccc1 | 0 | -5 | 6
CCOC(=O)[C@H]1[C@H]2COc3cc(OC)ccc3[C@@H]2N2C(=O)CN(Cc3ccco3)C(=O)[C@@]12C | 0 | 30* | -4
COc1ccc2c3c(n(C)c2c1)[C@@H](CO)N(Cc1ccccc1)CC31CN(C)C1 | 0 | -1 | /
CN(C)C(=O)C[C@@H]1C[C@H]2c3cc(NS(=O)(=O)c4ccccc4)ccc3O[C@H]2[C@H](CO)O1 | 0 | -6 | -7
CCCNC(=O)[C@@H]1c2ccccc2C(=O)N(Cc2ccccc2OC)[C@H]1c1ccc(CO)cc1 | / | 34* | /
C[C@H]1CN([C@@H](C)CO)C(=O)c2cccc(NC(=O)c3ccncc3)c2O[C@H]1CN(C)Cc1ccc(C(=O)Nc2ccccc2N)cc1 | 51* | 44* | /
C[C@@H]1CN([C@@H](C)CO)C(=O)Cc2cc(NC(=O)c3ccncc3)ccc2O[C@H]1CN(C)C | -4 | -3 | 2
C[C@H]1CN([C@@H](C)CO)C(=O)Cc2cc(NS(=O)(=O)c3ccc(Cl)cc3)ccc2O[C@@H]1CN(C)Cc1ccc(C(F)(F)F)cc1 | 2 | 11 | 47
C[C@@H]1CN([C@H](C)CO)C(=O)c2cc(N(C)C)ccc2O[C@H]1CN(C)S(=O)(=O)c1cccs1 | 0 | -9 | 4
CCCNC(=O)Nc1ccc2c(c1)C(=O)N(C)[C@@H]1CC[C@H](CC(=O)NCC3CCCCC3)O[C@H]1CO2 | 0 | -5 | 15
C[C@@H]1CCCCO[C@@H](CN(C)S(=O)(=O)c2ccc(F)cc2)[C@@H](C)CN([C@H](C)CO)C(=O)c2cc(NC(=O)Nc3ccc(C(F)(F)F)cc3)ccc2O1 | / | 88* | /
CCCN(C)C[C@H]1OCc2cn(nn2)CCCC(=O)N([C@H](C)CO)C[C@H]1C | 0 | -3 | -4
COC(=O)C[C@@H]1C=C[C@@H](NS(=O)(=O)c2ccccc2F)[C@@H](CO)O1 | 0 | -4 | -14
Cc1cccc(-c2ccc([C@H]3[C@@H](CO)N4CCCCN(C(=O)c5cccnc5)C[C@@H]34)cc2)c1 | 0 | 32* | /
C[C@H](CO)N1C[C@H](C)[C@H](CN(C)S(=O)(=O)c2ccccc2)OCc2cnnn2CCCC1=O | 0 | 28*! | 7
COc1ccc(-c2ccc([C@@H]3[C@@H](C#N)N(C(=O)C4CC4)[C@H]3CO)cc2)cc1 | 0 | 8 | -6
CCN1C[C@@H](C)[C@H](OC)CN(C)C(=O)c2cc(NC(=O)c3ccno3)ccc2OC[C@H]1C | 0 | 20* | 6
C[C@H]1CN([C@@H](C)CO)C(=O)c2cc(NC(=O)CCC(F)(F)F)ccc2O[C@H]1CN(C)S(=O)(=O)c1ccc(Cl)cc1 | 0 | 73* | -9
COc1ccc(S(=O)(=O)Nc2ccc3c(c2)C(=O)N([C@H](C)CO)C[C@H](C)[C@@H](CN(C)C(=O)Cc2ccccc2)OCCCC[C@@H](C)O3)cc1 | 0 | 10 | /
C[C@@H]1CN([C@@H](C)CO)C(=O)c2cc(NC(=O)Nc3ccc(C(F)(F)F)cc3)ccc2O[C@H]1CN(C)Cc1ccc(C(=O)Nc2ccccc2N)cc1 | 4 | 6 | 49
C[C@@H]1CN([C@@H](C)CO)C(=O)c2cc(-c3ccc(F)cc3)cnc2O[C@H]1CN(C)C(=O)c1ccccc1F | -1 | 1 | -19
COCC(=O)N1CCCCN2[C@H](CO)[C@@H](c3ccc(-c4ccccc4)cc3)[C@H]2C1 | 0 | 40* | /
COc1ccc(CN(C)C[C@H]2Oc3ccc(NC(=O)C4CC4)cc3CC(=O)N([C@@H](C)CO)C[C@@H]2C)cc1 | 0 | -6 | -10
Cc1ccc2sc(N3CCN(C(=O)c4ccc([N+](=O)[O-])o4)CC3)nc2c1C | 1 | -3 | 85*
CC(C)NC(=O)Nc1cccc2c1O[C@@H](CN(C)Cc1ccc(Cl)c(Cl)c1)[C@@H](C)CN([C@H](C)CO)C2=O | 44* | -2 | 52
